SMILES strings stand for the structures. Read-outs that look alike come from different tables or passages of the source.

The test system of data set [1] is OVCA432 cells. Kind of data set: Western blot of cell lysates, OVCA432. Type of data set: cell-based, human. The following applies: for Cleaved PARP protein expression / Cleaved caspase-3 protein expression: OVCA432, 24 hours, 50 μM LiCl, 5 μM 9ING41, 25 μM SB216763. In outline:
(§1)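 Lysates taken after 24 h treatment with test compound or 0.1% DMSO, in Tris-HCl pH 7.6/NaCl/NP-40/deoxycholate/SDS buffer with protease and phosphatase inhibitors, protein equalised by BCA. Run on reducing 10% Bis-Tris gels and transferred to PVDF. Blocked in 5% milk TBS-T; cleaved caspase-3 in 5% BSA PBS-0.5% tween; cyclin D1 in 5% BSA TBS-T. Probed with rabbit primaries (total GSK3β, actin as controls) and HRP anti-rabbit, detected by chemiluminescence. Densitometry from triplicate blots.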
For orientation: A western blot detects proteins with antibodies after separation by electrophoresis.

Data set [2] has as its system SKOV3 cells. Briefly: Western blot of cell lysates, SKOV3. Type of data set: cell-based, human. The following applies: for Cleaved PARP protein expression / Cleaved caspase-3 protein expression: SKOV3, 24 hours, 50 μM LiCl, 5 μM 9ING41, 25 μM SB216763. In short, it runs like this:
as §1

Data set [3] concerns SKOV3 ovarian cancer cells. The following applies: cited from earlier work.
Data set [4] concerns SKOV3 xenograft. The following applies: drugs and cells mixed before subcutaneous injection; cited from earlier work.
In data set [5] the test system is OVCA432 cells. Kind of data set: DAPI staining for apoptotic cells, OVCA432. Type of data set: cell-based, human. The following applies: OVCA432, 24 hrs; 50 μM LiCl, 5 μM 9ING41, 25 μM SB216763; vs DMSO. In short, it runs like this: (§2)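 OVCA432 grown in supplemented MEM and SKOV3 in McCoy's 5A, both with 10% FBS, at 37 °C, 5% CO2. Cells plated at 5 × 10^4 per chamber-slide well and left to attach overnight. Exposed one day to test compound or 0.1% DMSO, then fixed in 4% paraformaldehyde and mounted in DAPI medium. Nuclei with condensed DNA or […] fragmentation counted in 3 fields (20× objective), triplicate experiments.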

In data set [6] the test system is SKOV3 ovarian cancer cells. Briefly: Proliferation assay. As to conditions: read-out: IC50 (μM) SKOV3. Type of data set: cell-based, human.
The subject of data set [7] is OVCA432 ovarian cancer cells. Kind of data set: Proliferation assay. Type of data set: cell-based, human. The following applies: read-out: IC50 (μM) OVCA432.
The nature of data set [8]: Bioavailability and plasma pharmacokinetics. As to conditions: rat. Type of data set: in vivo, Sprague-Dawley rats. In short, it runs like this:
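Male Sprague-Dawley rats dosed at 10 mg/kg iv and 400 mg/kg po. Blood drawn into EDTA (n=3), kept on ice and processed within 30 min. Plasma spun at 2–8 °C for 15 min and stored at -80 °C. Acetonitrile with 100 ng/ml hexylnicotinate internal standard added, then vortexed and centrifuged at 18000g. Supernatant run by LC-MS/MS. Non-compartmental PK analysis.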

Data set [9] has as its system SKOV3 cells. Briefly: TUNEL staining, SKOV3. As to conditions: SKOV3, 24 hours, 5 μM 9ING41; vs DMSO. Type of data set: cell-based, human. In outline: (§3)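 Cells plated at 5 × 10^4 per chamber-slide well, attached overnight at 37 °C, then treated 24 h with test compound or 0.1% DMSO. Fixed in 4% paraformaldehyde. Stained with a colorimetric TUNEL kit per manufacturer. Brown TUNEL-positive cells counted in 3 fields imaged with a 20× objective, from triplicate experiments.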

Data set [10] in a line: Range-finding toxicity study. As to conditions: rats, oral, 8 days observation.
The subject of data set [11] is OVCA432 cells. Kind of data set: TUNEL staining, OVCA432. Type of data set: cell-based, human. The following applies: OVCA432, 24 hours, 5 μM 9ING41; vs DMSO. In short, it runs like this:
as §3

The subject of data set [12] is SKOV3 cells. Briefly: DAPI staining for apoptotic cells, SKOV3. Type of data set: cell-based, human. As to conditions: SKOV3, 24 hrs; 5 μM 9ING41; vs DMSO. In short, it runs like this:
as §2

The mark [13] stands for this setting: SKOV3 cells, 4 days (96 hours), concentration required to kill 50% of the cells.
Where [14] appears, read: OVCA432 cells, 4 days (96 hours), concentration required to kill 50% of the cells.

`[Cl-].[Li+]` [LiCl, Lithium chloride, reference compound]: in [1], the “Cleaved PARP protein expression” value was “absence” and the “Cleaved caspase-3 protein expression” value is recorded as “absence”. Further, in data set [2], the “Cleaved PARP protein expression” value is listed as “absence” and the “Cleaved caspase-3 protein expression” value is given as “absence”. Further, the “Growth inhibition of SKOV3” value in [3] is reported as “growth inhibited”. For the same molecule, the SKOV3 tumor growth result in data set [4] is listed as “significantly slow SKOV3 tumor growth”. The “Induction of apoptosis (DAPI)” value in [5] is “induced apoptosis”.
Take `COc1cccc2c(C3=C(c4cn(C)c5cc(Cl)c(F)cc45)C(=O)NC3=O)coc12` [9-ING-87]: the results for the half-maximal inhibitory concentration (IC50) in [6] (setting [13]) and in data set [7] (setting [14]) were 42.7 µM and 10.7 µM, respectively.
For the molecule `Cn1cc(C2=C(c3ccc(Cl)cc3Cl)C(=O)NC2=O)c2ccccc21` [SB216763, reference compound], the “Cleaved PARP protein expression” value in data set [1] and in data set [2] was “absence” each time. Moreover, the “Cleaved caspase-3 protein expression” value in [1] and in data set [2] was “absence” each time. Further, in data set [3], the “Growth inhibition of SKOV3” value is given as “growth inhibited”. Further, the IC50 in [6] (Homo sapiens, SK-OV-3, 96 h) is over 50 µM; in [7] (Homo sapiens, OVCA432, 96 h) it was over 50 µM. In addition, the “Induction of apoptosis (DAPI)” value in data set [5] was “induced apoptosis”.
Regarding `Cn1cc(C2=C(c3coc4ccc(F)cc34)C(=O)NC2=O)c2cc3c(cc21)OCO3` [9-ING-41], the “Phosphorylation of GSK3β ser9 (normalized to total GSK3β)” value in data set [1] (OVCA432, 5 μM 9ING41, 24 hours) is recorded as “increased phosphorylation”; in data set [2] (SKOV3, 5 μM 9ING41, 24 hours), “increased phosphorylation”. Besides, the “Phosphorylation of glycogen synthase” value in [1] (OVCA432, 5 μM 9ING41, 24 hours) is “significantly inhibited”; in data set [2] (SKOV3, 5 μM 9ING41, 24 hours) it was “significantly inhibited”. Moreover, the “Cleaved PARP protein expression” value in [1] and in data set [2] was “cleaved product of PARP was detected” throughout. The “Cleaved caspase-3 protein expression” value in data set [1] and in [2] was “increase in cleaved caspase-3” each time. Besides, the “Cyclin D1 expression” value in data set [2] (SKOV3, 5 μM 9ING41, 24 hours) is “increased”. The “AUC (area under the concentration-time curve)” value in data set [8] (iv 10 mg/kg) is 2740 ng·h/mL; in data set [8] (po 400 mg/kg) it was 4950 ng·h/mL. Further, the results for the “CL (systematic clearance)” value in [8] (iv 10 mg/kg) and in [8] (po 400 mg/kg) were 61.5 mL/min/kg and 2210 mL/min/kg, respectively. Also, in [8] (iv 10 mg/kg), the “Co (plasma concentration at T = 0)” value amounted to 1390 ng/mL. The “T1/2 (apparent elimination half-life)” value is listed as 4.85 h in data set [8] (iv 10 mg/kg) and 4.0 h in data set [8] (po 400 mg/kg). Further, the “V (volume of distribution)” value worked out at 26.2 L/kg in data set [8] (iv 10 mg/kg) and 810 L/kg in [8] (po 400 mg/kg). Moreover, the Elimination half-life in [8] (iv 10 mg/kg and po 400 mg/kg) is 4.0 to 4.85 h. In data set [8] (iv 10 mg/kg and po 400 mg/kg), this molecule registered a Volumes of distribution of at least 26 L/kg. Further, the “Plasma level C” value in [8] (iv 10 mg/kg, 0.083 h) worked out at 1390 ng/mL; in [8] (iv 10 mg/kg, 0.167 h), 1410 ng/mL; in data set [8] (iv 10 mg/kg, 0.5 h), 1190 ng/mL; in [8] (iv 10 mg/kg, 1 h), 690 ng/mL; in data set [8] (iv 10 mg/kg, 2 h), 367 ng/mL; in data set [8] (iv 10 mg/kg, 4 h), 139 ng/mL. Further, the “Plasma level C” value in data set [8] (iv 10 mg/kg, 6 h) stood at 77 ng/mL; in [8] (iv 10 mg/kg, 8 h) it was 41 ng/mL; in data set [8] (iv 10 mg/kg, 24 h), 6.7 ng/mL; in data set [8] (po 400 mg/kg, 0.083 h) it was 4.7 ng/mL; in data set [8] (po 400 mg/kg, 0.167 h) it was 18.2 ng/mL; in data set [8] (po 400 mg/kg, 0.5 h), 156 ng/mL. Also, the “Plasma level C” value in data set [8] (po 400 mg/kg, 1 h) was 540 ng/mL; in data set [8] (po 400 mg/kg, 2 h), 820 ng/mL; in data set [8] (po 400 mg/kg, 4 h), 934 ng/mL; in data set [8] (po 400 mg/kg, 6 h), 340 ng/mL; in data set [8] (po 400 mg/kg, 8 h), 123 ng/mL; in [8] (po 400 mg/kg, 24 h) it was 8.3 ng/mL. In addition, the “F (bioavailability)” value in data set [8] (po 400 mg/kg vs iv 10 mg/kg) was 4.5%. Besides, the IC50 in [6] (setting [13]) came to 10.5 µM; in data set [7] (setting [14]) it was 11.2 µM. Also, the “Apoptosis (TUNEL-positive cells)” value in [9] and in data set [11] was “significantly increased apoptosis” throughout. Besides, in data set [10], the “Maximum tolerated dose (MTD)” value is on record as “greater than 500 mg/kg”. Also, the “Induction of apoptosis (DAPI)” value in data set [5] and in data set [12] was “induced apoptosis” each time.

Broadly, the IC50 is the concentration that gives 50% inhibition.

Values taken from PMC3188381 (Anti-cancer drugs, 2011).
